CHOP inh = inhibitors of CHOP promoter induction, primary screen, cell-based, unfolded protein response, luciferase reporter; CHO-K1 CHOP-promoter luciferase, tunicamycin-induced, 15-18 h; inhibition, % at 10 µM; hit rate 3.8% among 220,000; AID 2732, 2010;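 active = compounds that reduced the stress-induced luciferase reporter signal by more than about 70% of percent inhibition, limit read from the data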;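 note: 0% = tunicamycin plus vehicle and 100% = wells without tunicamycin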
697 NFkB inh = inhibitors of PMA/ionomycin-induced NF-kB reporter, 697 cells, primary screen, B-cell NF-kB inhibitor project, cell-based, luminescence, uHTS; inhibition, % at 4 µM; 697 B-cell NF-kB luciferase reporter, 16 h; AID 435022, 2010; hit rate 0.33% among 330,000; in the data active = inhibition above about 35%
Gli-Sufu block = Gli-Sufu pathway antagonists, primary screen, luciferase luminescence, Sufu-KO-LIGHT cells, uHTS; Sufu-KO-LIGHT fibroblasts, Gli luciferase reporter luminescence; hit rate 0.74% among 340,000; AID 588413, 2011; inhibition, % at 5 µM;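 active = inhibition above about 55%, limit read from the data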;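 note: 0% = DMSO-treated cells and 100% = wells with medium but no cells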
CHOP UPR activ = activators of apoptotic CHOP UPR arm, primary screen, cell-based, CHO-CHOP luciferase reporter, luminescence, uHTS. activation, % at 10 µM. AID 449763, 2010. UPR activation; percent of tunicamycin response over DMSO baseline. hit rate 0.34% among 330,000;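 active = at 10 µM dose, activation of 40% or more, normalized to positive control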;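 note: 100% = tunicamycin at 10 µg/mL and 0% = DMSO alone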
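Evaluation: % reporter activation, DMSO baseline versus tunicamycin full activation; System: CHO-CHOP luciferase reporter cell line; Input: 500 cells/well; Incubation: 6 h compound treatment, 37 °C; Measured by: Steady-Glo luciferase luminescence; Dosing: one dose, 10 µM in 0.5% DMSO; Buffer or medium: F12 medium, 10% FBS; Benchmarks: positive tunicamycin 10 µg/mL, negative DMSO alone.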
Jurkat NFkB inh = inhibitors of induced NF-kB luciferase reporter, primary screen, TCR NF-kB activation inhibitor project, cell-based, luminescence, uHTS; Jurkat, PMA/ionomycin-induced NF-kB luciferase reporter; inhibition, % at 4 µM; hit rate 0.53% among 330,000; in the data active = inhibition above about 50%
UPR XBP1 act = activators of adaptive XBP1 UPR arm, primary screen, cell-based, CHO-XBP1 luciferase reporter, luminescence, uHTS; hit rate 0.33% among 330,000; activation, % at 20 µM; IRE1-XBP1 UPR activation; percent of tunicamycin response, DMSO as zero;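 active = versus positive control, 20 µM dose yields 30% or more activation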;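 note: 100% = tunicamycin at 10 µg/mL and 0% = DMSO only wells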
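Test system: CHO-XBP1 luciferase reporter cells | Buffer or medium: Serum-containing F12 medium, 10% FBS | Schedule: 6 h compound exposure at 37 °C, 5% CO2 | Detection: Steady-Glo luciferase glow luminescence, 10 min after reagent addition | Read-out basis: Activation, % of tunicamycin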
CHOP UPR conf = activators of apoptotic CHOP UPR arm, confirmation, cell-based, CHO-CHOP luciferase reporter, single concentration. shares compounds with CHOP UPR activ. activation, % at 10 µM. CHO-CHOP cells, CHOP-luciferase reporter luminescence; percent of tunicamycin response, DMSO as zero. hit rate 64% among 1,000. AID 463112, 2010; in the data active = activation above about 33%;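 note: 0% = DMSO wells and 100% = tunicamycin 10 µg/mL wells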
Starred values were filed as active, the others as inactive. Rows were chosen to be rich in hits. Some 3.9% of all compounds tested hit in one or more screens of this group.

How did CCOC(=O)c1cnc(-n2nc(C)cc2C)nc1NC(C)c1ccccc1 (stereo not drawn) do in these assays?
CHOP inh: 43; 697 NFkB inh: -1; Gli-Sufu block: 21; CHOP UPR activ: 73*; Jurkat NFkB inh: 12; UPR XBP1 act: 30; CHOP UPR conf: 29

How did O=C(c1ccc(Br)cc1)C(CN1CCOCC1)c1ccccc1 (stereo not drawn) do in these assays?
697 NFkB inh: -89; Gli-Sufu block: 9; CHOP UPR activ: 105*; Jurkat NFkB inh: 33; UPR XBP1 act: 0; CHOP UPR conf: 137*

How did CSc1ccccc1NC(=O)CN(C)C(=O)COc1cccc2cccnc12 do in these assays?
697 NFkB inh: -7; Gli-Sufu block: 1; CHOP UPR activ: 48*; Jurkat NFkB inh: -6; UPR XBP1 act: 13; CHOP UPR conf: 12

What do the screens show for `COc1ccc(C(=O)Nc2ccccc2C(=O)NCCN2CCOCC2)cc1OC`?
697 NFkB inh: 9; Gli-Sufu block: 37; CHOP UPR activ: 1; Jurkat NFkB inh: -11; UPR XBP1 act: 0

Results for COc1ccc(/C=C\c2nc(=O)c3ccccc3o2)cc1 ?
CHOP inh: -30; 697 NFkB inh: 9; Gli-Sufu block: -52; CHOP UPR activ: 57*; Jurkat NFkB inh: -22; UPR XBP1 act: 7; CHOP UPR conf: 121*

Results for COc1ccc(C(=O)NCc2ccon2)cc1OC1CCN(C(C)C)CC1 ?
697 NFkB inh: -18; Gli-Sufu block: 38; CHOP UPR activ: -1; Jurkat NFkB inh: -1; UPR XBP1 act: -2

Results for N#C/C(=C\N1CCOCC1)c1ccccc1 ?
CHOP inh: 0; 697 NFkB inh: -2; Gli-Sufu block: -3; CHOP UPR activ: 2; Jurkat NFkB inh: -25; UPR XBP1 act: 3

Results for CN(c1ccccc1)S(=O)(=O)c1cccc(C(=O)NCC(=O)Nc2ccc(F)c(F)c2F)c1 ?
697 NFkB inh: 11; Gli-Sufu block: -1; CHOP UPR activ: 0; Jurkat NFkB inh: 7; UPR XBP1 act: -2

Results for O=C(CCCN1CCC(O)(c2ccc(Br)cc2)CC1)c1ccc(F)cc1 ?
697 NFkB inh: 21; Gli-Sufu block: 7; CHOP UPR activ: -2; Jurkat NFkB inh: 21; UPR XBP1 act: -8

How did CCCS(=O)(=O)c1c(S(=O)(=O)CCC)c2c(N)cccn2c1C(=O)c1ccc(OC)cc1 do in these assays?
CHOP inh: -12; 697 NFkB inh: -22; Gli-Sufu block: 2; CHOP UPR activ: 55*; Jurkat NFkB inh: 11; UPR XBP1 act: -4; CHOP UPR conf: 0

How did N#Cc1c(NC(=O)CSc2nc(N)cc(=O)[nH]2)sc2c1CCCCCC2 do in these assays?
697 NFkB inh: -59; Gli-Sufu block: 17; CHOP UPR activ: 2; Jurkat NFkB inh: 14; UPR XBP1 act: 3

Results for CC(C)C(=O)Nc1cccc(-c2nc3ccccc3o2)c1 ?
CHOP inh: 18; 697 NFkB inh: -16; Gli-Sufu block: -61; CHOP UPR activ: 2; Jurkat NFkB inh: -9; UPR XBP1 act: 6

How did O=C(Oc1c(CN2CCOCC2)cc(Cl)c2cccnc12)c1ccccc1F do in these assays?
CHOP inh: 67; 697 NFkB inh: 9; Gli-Sufu block: 31; CHOP UPR activ: 79*; Jurkat NFkB inh: 20; UPR XBP1 act: 20; CHOP UPR conf: 70*

Results for CN1CCN(Cc2cc(COCc3ccccc3)c3cccnc3c2O)CC1 ?
697 NFkB inh: -39; Gli-Sufu block: 44; CHOP UPR activ: 131*; Jurkat NFkB inh: 4; UPR XBP1 act: 26; CHOP UPR conf: 54*

Bioassay records from PubChem BioAssay.
